Here are results for two compounds from ChEMBL document CHEMBL1275590, “Novel arylimidamides for treatment of visceral leishmaniasis” (Antimicrob Agents Chemother, 2010).

Calls of active or inactive are those of the source.

A short description of series [1]: Induction of mutagenicity in Salmonella serovar Typhimurium TA 98 assessed as number of revertant colonies at 1 ug by Ames assay. Format: toxicity, Salmonella enterica subsp. enterica serovar Typhimurium. The following applies: in vivo. In a few lines: (§1)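 Ames plate incorporation with S. Typhimurium TA98 and TA100, with or without Aroclor 1254-induced rat liver S9 (10% vol/vol). Compound was dissolved in sterile water and serially diluted to 1–500 μg/plate. Positive controls were 2-nitrofluorene and sodium azide without S9, and 2-aminoanthracene with S9; sterile water and DMSO served as vehicles. Revertant colonies and background lawn were scored. A mutagen was defined as a mean revertant count at least 2-fold over solvent control. Single experiment.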
On the technique in general: The Ames test uses bacterial strains that need an amino acid and regain growth without it when mutated back.

A short description of series [2]: Induction of mutagenicity in Salmonella serovar Typhimurium TA 100 assessed as number of revertant colonies at 10 ug by Ames assay. Format: toxicity, Salmonella enterica subsp. enterica serovar Typhimurium. The note with it: in vivo. In a few lines: as §1
The nature of series [3]: Induction of mutagenicity in Salmonella serovar Typhimurium TA 100 assessed as number of revertant colonies at 500 ug by Ames assay. In kind it is toxicity, Salmonella enterica subsp. enterica serovar Typhimurium. The following applies: in vivo. In a few lines: as §1
The subject of series [4] is Leishmania donovani. Description: Antileishmanial activity against Leishmania donovani promastigotes in BALB/c mouse assessed as inhibition of liver parasitemia at 30 mg/kg/day, ip administered for five days. In kind it is functional, organism-based. In a few lines: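 Murine VL model in L. donovani-infected mice. Compounds were dissolved in water and given i.p. or p.o. once daily for 5 days (4 days for one i.p. regimen). Liver parasitemia was compared with untreated controls by unpaired Student's t test, P ≤ 0.05.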

The test system of series [5] is Leishmania donovani. Nature of the series: Antileishmanial activity against Leishmania donovani WR378 infected in golden Syrian hamster assessed as reduction in liver parasitemia at 100 mg/kg/day, po administered for five days. In kind it is functional. The following applies: 120 h. In a few lines: (§2)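 11-day golden hamster VL model adapted from an 8-day method, using L. donovani WR378 metacyclic promastigotes. Dosing was oral, once daily for 5 days. Animals were euthanized on day 11 post-infection. Liver, spleen and femoral bone marrow (flushed with Schneider's medium) were harvested.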

Series [6] has as its system Leishmania donovani. Description: Antileishmanial activity against Leishmania donovani WR378 infected in golden Syrian hamster assessed as reduction in spleen parasitemia at 30 mg/kg/day, po administered for five days. Format: functional. The following applies: 120 h. In a few lines:
as §2

A short description of series [7]: (§3) Volume of distribution in Swiss Webster mouse at 66 mg/kg, po by HPLC-MS/MS analysis. In kind it is ADME, organism-based. Further details: dose 66 mg/kg, route oral. The note with it: Swiss Webster, in vivo. In a few lines: (§4)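 Male Swiss Webster mice (n = 3 per time point), single dose by oral gavage (sterile water solution) or tail-vein bolus i.v. (water diluted 1:1 with 2× saline, over ~10–20 s); dose volume 5 ml/kg. Terminal blood sampled from 5 min to 72 h postdose; plasma quantified by HPLC-MS/MS (positive-ion SRM). Noncompartmental analysis gave Cmax, Tmax, AUC0-∞, CL, Vss; bioavailability from p.o. versus i.v. exposure.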

A short description of series [8]: Clearance in Swiss Webster mouse at 5 mg/kg, iv by HPLC-MS/MS analysis. Further details: dose 5 mg/kg, route intravenous. In kind it is ADME, organism-based. The following applies: in vivo. In a few lines:
(§5)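 Male Swiss Webster mice, n = 3 per time point. For i.v., the compound was dissolved in sterile water, diluted 1:1 with 2× saline, and given as a tail-vein bolus over ~10–20 s. For p.o., it was given by gavage in sterile water. Dose volume was 5 ml/kg. Terminal plasma was taken from 5 min to 72 h and measured by HPLC-MS/MS (calibration 2.5–10,000 nM). Parameters came from noncompartmental analysis.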

Series [9] in a line: Oral bioavailability in Swiss Webster mouse at 70 mg/kg by HPLC-MS/MS analysis. Format: ADME, organism-based. The note with it: in vivo. In a few lines: as §4
Series [10] deals with Mus musculus. Description: Hepatotoxicity in BALB/c mouse assessed as AST level in serum at 30 mg/kg/day, iv administered for five days (Rvb= 65 U/L). In kind it is toxicity, organism-based. Further details: route intravenous. The following applies: in vivo.
Series [11] concerns Mus musculus. Nature of the series: Hepatotoxicity in BALB/c mouse assessed as AST level in serum at 100 mg/kg/day, po administered for five days (Rvb= 70 U/L). The note with it: in vivo. Format: toxicity, organism-based. Further details: route oral.
A short description of series [12]: Induction of mutagenicity in Salmonella serovar Typhimurium TA 98 assessed as number of revertant colonies at 50 ug by Ames assay in presence of Aroclor 1254-induced rat liver S9 metabolic activation system. Format: toxicity, subcellular, Salmonella enterica subsp. enterica serovar Typhimurium. In a few lines:
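Plate incorporation test, S. Typhimurium TA98 (and TA100), with or without Aroclor 1254-induced rat liver S9 (10% vol/vol). Compound dissolved in sterile water, serially diluted to 1–1,000 or 1–500 μg/plate. Positive controls: 2-nitrofluorene and sodium azide without S9, 2-aminoanthracene with S9; water and DMSO vehicle controls. Revertant colonies and background lawn scored; mutagen if mean revertants ≥2-fold solvent control. Single experiment.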

Series [13] in a line: Induction of mutagenicity in Salmonella serovar Typhimurium TA 98 assessed as number of revertant colonies at 100 ug by Ames assay in presence of Aroclor 1254-induced rat liver S9 metabolic activation system. Format: toxicity, subcellular, Salmonella enterica subsp. enterica serovar Typhimurium. In a few lines: as §1
The nature of series [14]: Drug level in Swiss Webster mouse kidney at 5 mg/kg, iv after 2 hrs by HPLC/UV analysis. The note with it: read-out: Drug uptake.
The subject of series [15] is Mus musculus. Description: Toxicity in BALB/c mouse assessed as liver necrosis at 150 mg/kg/day, po. The note with it: in vivo. Further details: route oral. Format: organism-based. In a few lines: (§6)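 Female BALB/c mice (n = 5 per dose), dosed once daily for 5 consecutive days p.o. (20 ml/kg) or i.v. (10 ml/kg) with compound in sterile water, prepared fresh daily under yellow light. Vehicle controls n = 5 per route. Clinical observations, body weights, serum chemistry and hematology on day 6 before necropsy; histopathology of formalin-fixed tissues. Chemistry analysed by one-way ANOVA with Dunnett's posttest.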

Series [16] concerns Mus musculus. Nature of the series: Toxicity in BALB/c mouse assessed as ruffled fur at 50 mg/kg/day, ip administered for five days. In kind it is organism-based. The note with it: in vivo. Further details: route intraperitoneal.
Series [17] concerns Mus musculus. Nature of the series: Toxicity in BALB/c mouse assessed as tremor at 50 mg/kg/day, ip administered for five days. Format: organism-based. The note with it: in vivo. Further details: route intraperitoneal. In a few lines:
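Acute overt toxicity was checked in uninfected female BALB/c mice before the efficacy work. Compounds were given intraperitoneally once daily for 5 days, and mice were watched for clinical signs such as ruffled fur, hypoactivity, tremors, ataxia and startle, and for survival.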

For series [18], the system named is Mus musculus. Nature of the series: Toxicity in BALB/c mouse assessed as ataxia at 100 mg/kg/day, ip after second dose. Format: organism-based. The note with it: in vivo. Further details: route intraperitoneal.
Series [19] is described as follows: Cmax in Swiss Webster mouse at 4.9 mg/kg, iv by HPLC-MS/MS analysis. Further details: dose 4.9 mg/kg, route intravenous. The note with it: in vivo. In kind it is ADME, organism-based. In a few lines:
as §5

Series [20] in a line: Tmax in Swiss Webster mouse at 4.9 mg/kg, iv by HPLC-MS/MS analysis. Format: ADME, organism-based. Further details: dose 4.9 mg/kg, route intravenous. The following applies: in vivo. In a few lines:
as §4

Series [21] deals with Mus musculus. The series is described as §3. Format: ADME, organism-based. Further details: dose 66 mg/kg, route oral. The note with it: in vivo. In a few lines: as §4
Series [22] deals with Mus musculus. Nature of the series: Volume of distribution in Swiss Webster mouse at 131 mg/kg, po by HPLC-MS/MS analysis. Further details: dose 131 mg/kg, route oral. In kind it is ADME, organism-based. The following applies: in vivo. In a few lines: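 Male Swiss Webster mice (n = 3 per time point) got a single oral gavage dose in sterile water, 5 ml/kg. The 5 mM formulation was a clear solution; the 20 and 40 mM formulations were gelatinous. Terminal blood was collected from 5 min to 72 h postdose, and plasma was analysed by HPLC-MS/MS. Volume of distribution came from noncompartmental analysis.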

For series [23], the system named is Mus musculus. Description: Toxicity in BALB/c mouse assessed as occurrence of tremor at 30 mg/kg, iv. Format: organism-based. Further details: dose 30 mg/kg, route intravenous. The following applies: in vivo. In a few lines: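 Single-dose escalation: female BALB/c mice (n = 1 per dose level) given one i.v. dose in sterile water (10 ml/kg), 5–50 mg/kg, observed for 2 days.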

In series [24] the test system is Mus musculus. Nature of the series: Toxicity in BALB/c mouse assessed as occurrence of tremor at 150 mg/kg/day, po administered for five days measured on day 4. Format: organism-based. Further details: route oral. The note with it: in vivo. In a few lines:
as §6

For series [25], the system named is Mus musculus. Description: Hepatotoxicity in BALB/c mouse assessed as alkaline phosphatase level in serum at 100 mg/kg/day, po administered for five days (Rvb= 129 U/L). The following applies: in vivo. Further details: route oral. Format: toxicity, organism-based.

As for `CC(C)Oc1cc(NC(=N)c2ccccn2)ccc1-c1ccc(-c2ccc(NC(=N)c3ccccn3)cc2OC(C)C)o1`, the Activity is reported as 38 in series [1]; 148 in series [2]; “Toxic” in [3]; 73 U/L in the series on Mus musculus [10]; 68 U/L in the series on Mus musculus [11]; 39 in [12]. Besides, in [13], the Activity is 38. In the series with Leishmania donovani [4], the outcome was Active. The inhibition in vivo (usually the relative decrease from the control value, in per cent) at 100 mg/kg/day in the series with Leishmania donovani [5] came to 89%. Also, in the series on Leishmania donovani [6], the inhibition in vivo at 30 mg/kg/day is 67%. The time to peak (Tmax) (commonly the time from dosing to the highest level) in series [7] stood at 4.98 min. Further, the clearance – broadly, the rate of elimination divided by the concentration – in [8] is 13.1 mL/min/kg. Further, the bioavailability (usually dose-corrected exposure relative to a reference, in per cent) in [9] worked out at 10.4%. In addition, the concentration at 2 h in [14] turned out to be 12.7 µM.
With `CCOc1cc(NC(=N)c2ccccn2)ccc1-c1ccc(-c2ccc(NC(=N)c3ccccn3)cc2OCC)o1`, the Activity result with Mus musculus [15], in the series with Mus musculus [16], in the series on Mus musculus [17], in the series on Mus musculus [18], with Mus musculus [23] and in the series with Mus musculus [24] was “Toxic” throughout. Further, in the series with Mus musculus [25], the Activity worked out at 120 U/L. Besides, the Cmax – broadly, the maximum level reached in the sampled fluid or tissue – in [19] was determined as 4.24 µM. In addition, the Tmax in series [20] worked out at 5 min. Moreover, the Vd was found to be 71 L/kg with Mus musculus [21] and 76 L/kg with Mus musculus [22].
